Laboratory results published in article PMC8359281 (Clinical Pharmacology in Drug Development, 2020).

What was measured:
[1] = PK of ACTH1-24 after synthetic ACTH1-24 depot, phase 1 study; format: in vivo, human; conditions: postdosing of synthetic ACTH1-24 depot
free cortisol = format: in vivo, human; conditions: oral methylprednisolone 16 mg once daily
Summary of the method: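 In a single-centre, open-label, parallel-group study, healthy adults (18-50 years, BMI 18.5-30 kg/m2, 51-99 kg, confined on site) took methylprednisolone orally at 16 mg once daily for 15 days. The dose was then tapered to 8 mg daily for 2 days and 4 mg daily for 2 days. Blood for plasma free cortisol was drawn predose and 0.25–24 h postdose on days 1 and 15.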

[2] = system: free steroidogenic exposure; test: Steroidogenic exposure and methylprednisolone/prednisone dose equivalence; format: in vivo, human; conditions: methylprednisolone 16 mg once daily; derived by equation 2 (5 × AUCτ + AUECτ)
Summary of the method: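 Steady-state data came from day 15 of oral methylprednisolone at 16 mg once daily. Free methylprednisolone AUCτ (noncompartmental) and free cortisol AUECτ over one dosing interval were combined by integrating the per-timepoint free steroidogenic concentration equation. Weekly free cortisol exposure was converted to methylprednisolone-equivalent dose, assuming dose-proportionality. Prednisone equivalents used a coefficient of 1.25.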

[3] = cited from earlier work

For “ACTH1-24: the first 24 amino acids of adrenocorticotropic hormone; analyte measured in plasma after synthetic ACTH1-24 depot”, the “time by which plasma concentrations fell below the quantification limit” value [1] was less than 24 h.

In the case of C[C@H]1C[C@@H]2[C@H]([C@@H](O)C[C@@]3(C)[C@H]2CC[C@]3(O)C(=O)CO)[C@@]2(C)C=CC(=O)C=C12 [methylprednisolone], the “endogenous cortisol after administration” value (free cortisol) is listed as “negligible”, the “free steroidogenic exposure at steady state (AUECτSG)” value [2] is listed as 305 ng·h/mL and the “potency of systemic action relative to cortisol” value [3] is listed as 5 times.
